# Measured values published in paper PMC11897355 (Nature Communications, 2025).
# Substitutions are numbered along the chain they refer to. Entries after “also recorded” stand apart in the source; their conditions may differ.
# What was measured:
# [1] = biological target: T1, WT GlyT1 (Homo sapiens, UniProt P48067); test: [3H]glycine kinetic uptake assay, WT GlyT1; format: cell-based
# T1 sequence (P48067 1-652 isoform P48067-3): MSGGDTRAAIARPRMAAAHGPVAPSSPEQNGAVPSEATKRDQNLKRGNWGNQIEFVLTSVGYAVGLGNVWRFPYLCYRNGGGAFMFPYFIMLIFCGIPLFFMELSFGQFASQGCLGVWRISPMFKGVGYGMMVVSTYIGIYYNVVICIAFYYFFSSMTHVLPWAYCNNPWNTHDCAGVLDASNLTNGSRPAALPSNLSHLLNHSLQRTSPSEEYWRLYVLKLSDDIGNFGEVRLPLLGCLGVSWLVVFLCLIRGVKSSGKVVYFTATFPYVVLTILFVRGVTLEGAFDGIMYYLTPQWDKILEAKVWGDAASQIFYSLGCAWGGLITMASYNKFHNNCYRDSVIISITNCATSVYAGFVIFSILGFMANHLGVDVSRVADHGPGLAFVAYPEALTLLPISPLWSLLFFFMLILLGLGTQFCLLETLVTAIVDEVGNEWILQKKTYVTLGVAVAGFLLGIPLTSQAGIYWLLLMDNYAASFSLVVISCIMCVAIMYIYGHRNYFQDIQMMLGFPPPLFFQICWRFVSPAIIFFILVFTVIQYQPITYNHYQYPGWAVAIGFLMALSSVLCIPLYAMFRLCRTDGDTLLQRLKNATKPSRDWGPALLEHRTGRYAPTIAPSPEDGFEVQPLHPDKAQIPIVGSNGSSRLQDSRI
# [2] = biological target: T2, wild-type GlyT1 (Homo sapiens, UniProt P48067); test: [3H]glycine uptake inhibition assay, wild-type GlyT1 in HEK-293F cells; format: cell-based; settings: IC50, [3H]glycine uptake
# T2 sequence (P48067 1-652 isoform P48067-3): T1 sequence (P48067 1-652 isoform P48067-3)
# In short: (§1)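 HEK-293F cells (2.5 × 10^6/mL) infected with baculovirus carrying wild-type or sequence-verified mutant human GlyT1. Cells collected after 15 h and washed in HEPES-Tris pH 7.4 uptake buffer, then preincubated 10 min with graded inhibitor. Uptake ran 1 min at 25 °C with 25 μM [3H]glycine/unlabeled glycine (1:2500). Two cold washes, lysis in 1% Triton X-100, scintillation counting. Uptake normalized to untreated cells. Three independent experiments in triplicate; IC50 fitted to mean data.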
# [3] = biological target: T3, G319S GlyT1 mutant (Homo sapiens, UniProt P48067, G373S); test: [3H]glycine uptake inhibition assay, GlyT1 G319S mutant; format: cell-based
# T3 sequence (P48067 1-652 isoform P48067-3 G319S): T1 sequence (P48067 1-652 isoform P48067-3) with G319S
# In short: as §1
# [4] = system: GlyT1; settings: rat primary neurons; cited from earlier work
# [5] = biological target: T4, L422T GlyT1 mutant (Homo sapiens, UniProt P48067, L476T); test: [3H]glycine uptake inhibition assay, GlyT1 L422T mutant; format: cell-based
# T4 sequence (P48067 1-652 isoform P48067-3 L422T): T1 sequence (P48067 1-652 isoform P48067-3) with L422T
# In short: as §1
# [6] = biological target: T5, wild-type GlyT2 (Homo sapiens, UniProt Q9Y345); test: [3H]glycine uptake inhibition assay, wild-type GlyT2; format: cell-based
# T5 sequence (Q9Y345 1-797): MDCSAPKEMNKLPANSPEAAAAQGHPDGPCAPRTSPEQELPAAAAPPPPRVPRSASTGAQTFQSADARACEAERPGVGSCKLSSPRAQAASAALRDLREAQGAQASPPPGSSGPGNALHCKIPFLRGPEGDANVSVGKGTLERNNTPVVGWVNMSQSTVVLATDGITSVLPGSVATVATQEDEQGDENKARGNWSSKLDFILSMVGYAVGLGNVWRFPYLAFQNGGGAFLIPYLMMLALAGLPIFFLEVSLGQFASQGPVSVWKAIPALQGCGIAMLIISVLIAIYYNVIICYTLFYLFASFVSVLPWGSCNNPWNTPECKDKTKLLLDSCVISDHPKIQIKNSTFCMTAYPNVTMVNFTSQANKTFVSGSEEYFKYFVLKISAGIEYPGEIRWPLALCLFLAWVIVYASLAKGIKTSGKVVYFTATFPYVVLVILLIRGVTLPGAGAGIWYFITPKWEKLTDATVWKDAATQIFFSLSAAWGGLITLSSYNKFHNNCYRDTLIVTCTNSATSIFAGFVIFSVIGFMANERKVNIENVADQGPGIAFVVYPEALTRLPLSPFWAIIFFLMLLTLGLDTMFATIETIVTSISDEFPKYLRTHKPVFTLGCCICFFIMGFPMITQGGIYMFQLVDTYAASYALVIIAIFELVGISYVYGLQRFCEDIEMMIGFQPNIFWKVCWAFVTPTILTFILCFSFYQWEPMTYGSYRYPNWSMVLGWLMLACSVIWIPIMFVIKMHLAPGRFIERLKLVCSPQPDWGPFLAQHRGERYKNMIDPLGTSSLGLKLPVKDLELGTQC
# [7] = biological target: T5, wild-type GlyT2; settings: cited from earlier work
# [8] = biological target: T6, S479G GlyT2 mutant (Homo sapiens, UniProt Q9Y345, S479G); test: [3H]glycine uptake inhibition assay, GlyT2 S479G mutant; format: cell-based
# T6 sequence (Q9Y345 1-797 S479G): T5 sequence (Q9Y345 1-797) with S479G
# [9] = system: HEK-293F cells; test: Cholesterol quantification after MβCD or wsCHOL treatment; format: cell-based, human
# [10] = system: WT GlyT1; test: Cell surface biotinylation and immunoblot; format: cell-based, human; settings: 2.5 mg/mL and 3.5 mg/mL MβCD
compound,measurement,setting,value
NCC(=O)O [glycine],Km,"[1]; WT GlyT1, untreated cells",126 µM
C[C@@H](Oc1ccc(S(C)(=O)=O)cc1C(=O)N1C[C@@H]2C[C@]2(c2cc(C(F)(F)F)on2)C1)C(F)(F)F [iclepertin],IC50,[2]; wild-type GlyT1,0.162 ± 0.0196 µM
same,inhibition of G319S mutant,[3],not inhibited; also recorded: no visible inhibition effect
same,IC50,[4],0.0052 ± 0.0012 µM
same,IC50,[5],5.25 ± 0.33 µM
"CNCC(=O)O [sarcosine, N-methyl glycine]",sensitivity of WT GlyT2 to inhibition,[6],not sensitive
same,IC50,"[2]; wild-type GlyT1, mean ± S.E.M.",96.8 ± 13.7 µM
same,IC50,[3],18600 ± 1550 µM
same,reduction of inhibitory potency on G319S compared to WT GlyT1,[3],~ 200 fold
same,inhibition of GlyT1 versus GlyT2,[7],can inhibit GlyT1 but not GlyT2
same,susceptibility of S479G GlyT2 to inhibition,[8],susceptibility similar to that of WT GlyT1
Methyl-β-cyclodextrin [MβCD],decrease of cholesterol content on the membrane,[9]; 2.5 mg/mL MβCD,10%
same,decrease of cholesterol content on the membrane,[9]; 3.5 mg/mL MβCD,20%
same,effect on surface expression of GlyT1,[10],without altering the surface expression
same,reduction of Vmax compared to WT GlyT1,[1]; 2.5 mg/mL MβCD,about 19.6%
same,reduction of Vmax compared to WT GlyT1,[1]; 3.5 mg/mL MβCD,~26.7%
same,effect on Km values,[1]; 2.5 and 3.5 mg/mL MβCD,remained relatively unaffected
